In ChEMBL document CHEMBL4007469, “Design and synthesis of dalbergin analogues and evaluation of anti-osteoporotic activity” (Bioorg Med Chem Lett, 2017):
Calls of active or inactive are those of the source. The rule behind the calls is not given here.

Tests used:
[1] = Induction of osteoblast differentiation in mouse calvarial cells assessed as compound concentration required for maximum increase in ALP activity using PNPP as substrate after 48 hrs; format: functional, Calvarial cell
[2] = Induction of osteoblast differentiation in mouse calvarial cells assessed as increase in ALP activity using PNPP as substrate after 48 hrs; format: functional, cell-based; settings: Calvarial cell
Calvarial cell = assay: Induction of mineralization in mouse calvarial cells assessed as calcium nodule formation at Emax incubated for 12 days by alizarin red-S staining based spectrophotometric method; format: functional
Summary of the method: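 Primary mouse calvarial osteoblasts treated with or without compound for 12 days, fixed in 4% formaldehyde, stained with alizarin red-S, and the stain extracted and quantified by the acetic acid method.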

Row | Compound | EC50 [2] [nM] | Concentration giving maximal ALP increase [1] [pM] | Activity (Calvarial cell)
1 | COc1cc2oc(=O)cc(-c3ccccc3)c2cc1OCCCN1CCCCC1 | 7.6 | 1 | Active
2 | COc1cc2oc(=O)cc(-c3ccccc3)c2cc1OCCN1CCN(C)CC1 | 14.8 | 1 | Active
3 | CCN1CCN(CCCCCOc2cc3c(-c4ccccc4)cc(=O)oc3cc2OC)CC1 | 12400 | – | –
4 | CCN1CCN(CCOc2cc3c(-c4ccccc4)cc(=O)oc3cc2OC)CC1 | 13.6 | 1 | Active
5 | COc1cc2oc(=O)cc(-c3ccccc3)c2cc1OC(=O)Cc1cccs1 | 7.4 | 10000 | –
6 | COc1cc2oc(=O)cc(-c3ccccc3)c2cc1OCCN1CCOCC1 | 11.7 | 1 | Active
7 | COc1cc2oc(=O)cc(-c3ccccc3)c2cc1OCCCCCBr | 5.7 | 10000 | Active
8 | C/C=C(\C)C(=O)Oc1cc2c(-c3ccccc3)cc(=O)oc2cc1OC | 1.1 | 1e+06 | –

Further compounds by falling EC50 [2], results first:

Row | EC50 [2] [nM] | Compound | Concentration giving maximal ALP increase [1] [pM] | Activity (Calvarial cell)
9 | 900 | COc1cc2oc(=O)cc(-c3ccccc3)c2cc1OCCCCCN1CCOCC1 | 10000 | Active
10 | 27.9 | CCN1CCN(CCCOc2cc3c(-c4ccccc4)cc(=O)oc3cc2OC)CC1 | 10000 | –
11 | 19.4 | COc1cc2oc(=O)cc(-c3ccccc3)c2cc1OCCCl | 1 | –
12 | 10.8 | COc1cc2oc(=O)cc(-c3ccccc3)c2cc1OCCCCCN1CCCCC1 | 1 | Active
13 | 9.42 | COc1cc2oc(=O)cc(-c3ccccc3)c2cc1OCCCN1CCN(C)CC1 | 100 | –
14 | 5.9 | COc1cc2oc(=O)cc(-c3ccccc3)c2cc1OCCCBr | 100 | Active
15 | 0.8 | COc1cc2oc(=O)cc(-c3ccccc3)c2cc1OC(=O)c1ccc(Br)cc1 | 1e+06 | –
